Source: ChEMBL document CHEMBL1142148, “Antibiotic susceptibility profile of bifidobacteria as affected by oxgall, acid, and hydrogen peroxide stress” (2007)
≈ marks a conversion by molar mass, not a printed value.

Columns and labels:
[1] = test system: Bifidobacterium thermophilum; experiment: Antimicrobial activity against 60 min 1 M HCl-stressed Bifidobacterium thermophilum ATCC 25866 after 18 hrs; assay type: functional
Method in brief: (§1)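 Mid-log MRS culture pelleted and resuspended in MRS broth brought to pH 2.0 with 1 M HCl, held anaerobically at 37°C for 60 min, then subcultured in MRS (pH 6.5) for 24 h anaerobically before MIC testing by broth microdilution (as for unstressed cells). Table footnote gives 18 h anaerobic regrowth after the stress. MIC is the median of four repetitions.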

[2] = test system: Bifidobacterium longum; experiment: Antimicrobial activity against Bifidobacterium longum ATCC 15707; assay type: functional
Method in brief: (§2)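 Broth microdilution in MRS plus 0.05% L-cysteine-HCl. Mid-log culture adjusted to OD650 0.1, giving about 2.5 × 10^4 to 5.0 × 10^4 CFU/well, then added to twofold serial dilutions of agent. Plates incubated anaerobically at 37°C for 18 h and read at OD650. MIC is the lowest concentration matching the uninoculated blank OD, taken as the median of four repeats.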

[3] = test system: Bifidobacterium breve; experiment: Antimicrobial activity against Bifidobacterium breve ATCC 15700; assay type: functional; method in brief: as §2
[4] = test system: Bifidobacterium bifidum; experiment: Antimicrobial activity against Bifidobacterium bifidum R0071; assay type: functional; method in brief: as §2
[5] = test system: Bifidobacterium pseudolongum; experiment: Antimicrobial activity against Bifidobacterium pseudolongum ATCC 25562; assay type: functional; method in brief: as §2
[6] = test system: Bifidobacterium thermophilum; experiment: Antimicrobial activity against 90 mins oxgall-stressed Bifidobacterium thermophilum ATCC 25866 after 18 hrs; assay type: functional
Method in brief: (§3)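 Cells pelleted from mid-log MRS culture and resuspended in MRS (initial pH 6.5) with 0.3% (wt/vol) oxgall for 90 min anaerobically at 37°C. They were then regrown in MRS pH 6.5 for 24 h (footnote: 18 h) anaerobically and tested for MIC by the same broth microdilution assay. Median of four repetitions.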

[7] = test system: Bifidobacterium animalis; experiment: Antimicrobial activity against 90 mins hydrogen peroxide-stressed Bifidobacterium animalis ATCC 27536 after 18 hrs; assay type: functional
Method in brief: (§4)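 Stress applied for 90 min at 37°C under anaerobic conditions, using MRS (initial pH 6.5) containing H2O2 at each strain's own inhibitory concentration. The H2O2 level was set beforehand by microplate tolerance testing. Challenged cells were regrown in MRS for 24 h (footnote: 18 h) before MIC testing by broth microdilution. Median of four repetitions.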

[8] = Antimicrobial activity against Bifidobacterium infantis ATCC 15697; assay type: functional, Bifidobacterium longum subsp. infantis; settings: Bifidobacterium longum; method in brief: as §2
[9] = test system: Bifidobacterium breve; experiment: Antimicrobial activity against 90 mins hydrogen peroxide-stressed Bifidobacterium breve R0070 after 18 hrs; assay type: functional; method in brief: as §4
[10] = test system: Bifidobacterium bifidum; experiment: Antimicrobial activity against 90 mins oxgall-stressed Bifidobacterium bifidum BB12 after 18 hrs; assay type: functional; method in brief: as §3
[11] = test system: Bifidobacterium bifidum; experiment: Antimicrobial activity against 90 mins oxgall-stressed Bifidobacterium bifidum ATCC 15696 after 18 hrs; assay type: functional; method in brief: as §3
[12] = test system: Bifidobacterium animalis; experiment: Antimicrobial activity against 60 min 1 M HCl-stressed Bifidobacterium animalis ATCC 27536 after 18 hrs; assay type: functional; method in brief: as §1
[13] = test system: Bifidobacterium longum; experiment: Antimicrobial activity against 90 mins hydrogen peroxide-stressed Bifidobacterium longum P/N 601377 after 18 hrs; assay type: functional; method in brief: as §4
[14] = test system: Bifidobacterium longum; experiment: Antimicrobial activity against Bifidobacterium longum R0175; assay type: functional; method in brief: as §2
[15] = test system: Bifidobacterium bifidum; experiment: Antimicrobial activity against 60 min 1 M HCl-stressed Bifidobacterium bifidum BB12 after 18 hrs; assay type: functional; method in brief: as §1
[16] = test system: Bifidobacterium bifidum; experiment: Antimicrobial activity against 90 mins hydrogen peroxide-stressed Bifidobacterium bifidum R0071 after 18 hrs; assay type: functional; method in brief: as §4
[17] = test system: Bifidobacterium breve; experiment: Antimicrobial activity against 60 min 1 M HCl-stressed Bifidobacterium breve ATCC 15700 after 18 hrs; assay type: functional; method in brief: as §1
[18] = Antimicrobial activity against 90 mins oxgall-stressed Bifidobacterium infantis ATCC 15697 after 18 hrs; assay type: functional, Bifidobacterium longum subsp. infantis; settings: Bifidobacterium longum; method in brief: as §3
[19] = test system: Bifidobacterium longum; experiment: Antimicrobial activity against 60 min 1 M HCl-stressed Bifidobacterium longum R0175 after 18 hrs; assay type: functional; method in brief: as §1
[20] = test system: Bifidobacterium pseudolongum; experiment: Antimicrobial activity against 90 mins oxgall-stressed Bifidobacterium pseudolongum ATCC 25562 after 18 hrs; assay type: functional; method in brief: as §3
[21] = test system: Bifidobacterium longum; experiment: Antimicrobial activity against Bifidobacterium longum P/N 601377; assay type: functional; method in brief: as §2
[22] = test system: Bifidobacterium breve; experiment: Antimicrobial activity against 90 mins oxgall-stressed Bifidobacterium breve R0070 after 18 hrs; assay type: functional; method in brief: as §3
[23] = test system: Bifidobacterium bifidum; experiment: Antimicrobial activity against 90 mins hydrogen peroxide-stressed Bifidobacterium bifidum BB12 after 18 hrs; assay type: functional; method in brief: as §4
[24] = test system: Bifidobacterium longum; experiment: Antimicrobial activity against 90 mins oxgall-stressed Bifidobacterium longum ATCC 15708 after 18 hrs; assay type: functional; method in brief: as §3
[25] = test system: Bifidobacterium longum; experiment: Antimicrobial activity against 90 mins oxgall-stressed Bifidobacterium longum ATCC 15707 after 18 hrs; assay type: functional; method in brief: as §3
[26] = test system: Bifidobacterium breve; experiment: Antimicrobial activity against 60 min 1 M HCl-stressed Bifidobacterium breve R0070 after 18 hrs; assay type: functional; method in brief: as §1
[27] = test system: Bifidobacterium bifidum; experiment: Antimicrobial activity against 90 mins oxgall-stressed Bifidobacterium bifidum R0071 after 18 hrs; assay type: functional; method in brief: as §3
[28] = test system: Bifidobacterium longum; experiment: Antimicrobial activity against 60 min 1 M HCl-stressed Bifidobacterium longum ATCC 15707 after 18 hrs; assay type: functional; method in brief: as §1
[29] = test system: Bifidobacterium animalis; experiment: Antimicrobial activity against Bifidobacterium animalis ATCC 27536; assay type: functional; method in brief: as §2
[30] = test system: Bifidobacterium breve; experiment: Antimicrobial activity against 90 mins oxgall-stressed Bifidobacterium breve ATCC 15700 after 18 hrs; assay type: functional; method in brief: as §3
[31] = test system: Bifidobacterium thermophilum; experiment: Antimicrobial activity against Bifidobacterium thermophilum ATCC 25866; assay type: functional; method in brief: as §2
[32] = test system: Bifidobacterium longum; experiment: Antimicrobial activity against 60 min 1 M HCl-stressed Bifidobacterium longum P/N 601377 after 18 hrs; assay type: functional; method in brief: as §1
[33] = test system: Bifidobacterium pseudolongum; experiment: Antimicrobial activity against 60 min 1 M HCl-stressed Bifidobacterium pseudolongum ATCC 25562 after 18 hrs; assay type: functional; method in brief: as §1
[34] = Antimicrobial activity against 60 min 1 M HCl-stressed Bifidobacterium infantis ATCC 15697 after 18 hrs; assay type: functional, Bifidobacterium longum subsp. infantis; settings: Bifidobacterium longum; method in brief: as §1
[35] = test system: Bifidobacterium breve; experiment: Antimicrobial activity against Bifidobacterium breve R0070; assay type: functional; method in brief: as §2
[36] = test system: Bifidobacterium animalis; experiment: Antimicrobial activity against 90 mins oxgall-stressed Bifidobacterium animalis ATCC 27536 after 18 hrs; assay type: functional; method in brief: as §3
[37] = test system: Bifidobacterium longum; experiment: Antimicrobial activity against 90 mins hydrogen peroxide-stressed Bifidobacterium longum ATCC 15708 after 18 hrs; assay type: functional; method in brief: as §4
[38] = test system: Bifidobacterium longum; experiment: Antimicrobial activity against 90 mins hydrogen peroxide-stressed Bifidobacterium longum R0175 after 18 hrs; assay type: functional; method in brief: as §4
[39] = test system: Bifidobacterium bifidum; experiment: Antimicrobial activity against Bifidobacterium bifidum ATCC 15696; assay type: functional; method in brief: as §2
[40] = test system: Bifidobacterium longum; experiment: Antimicrobial activity against 90 mins oxgall-stressed Bifidobacterium longum P/N 601377 after 18 hrs; assay type: functional; method in brief: as §3
[41] = test system: Bifidobacterium bifidum; experiment: Antimicrobial activity against Bifidobacterium bifidum BB12; assay type: functional; method in brief: as §2
[42] = test system: Bifidobacterium longum; experiment: Antimicrobial activity against 90 mins hydrogen peroxide-stressed Bifidobacterium longum ATCC 15707 after 18 hrs; assay type: functional; method in brief: as §4
[43] = test system: Bifidobacterium thermophilum; experiment: Antimicrobial activity against 90 mins hydrogen peroxide-stressed Bifidobacterium thermophilum ATCC 25866 after 18 hrs; assay type: functional; method in brief: as §4
[44] = test system: Bifidobacterium longum; experiment: Antimicrobial activity against 90 mins oxgall-stressed Bifidobacterium longum R0175 after 18 hrs; assay type: functional; method in brief: as §3
[45] = test system: Bifidobacterium longum; experiment: Antimicrobial activity against Bifidobacterium longum ATCC 15708; assay type: functional; method in brief: as §2
[46] = test system: Bifidobacterium breve; experiment: Antimicrobial activity against 90 mins hydrogen peroxide-stressed Bifidobacterium breve ATCC 15700 after 18 hrs; assay type: functional; method in brief: as §4
[47] = test system: Bifidobacterium bifidum; experiment: Antimicrobial activity against 60 min 1 M HCl-stressed Bifidobacterium bifidum R0071 after 18 hrs; assay type: functional; method in brief: as §1

**Q.** Which results are given for `CN[C@@H]1[C@H](O[C@H]2[C@H](O[C@H]3[C@H](O)[C@@H](O)[C@H](N=C(N)N)[C@@H](O)[C@@H]3N=C(N)N)O[C@@H](C)[C@]2(O)C=O)O[C@@H](CO)[C@H](O)[C@H]1O` [STREPTOMYCIN]?
**A.** MIC [1]: 250 µg/mL (≈ 430 µM); MIC [2]: 250 µg/mL (≈ 430 µM); MIC [3]: 250 µg/mL (≈ 430 µM); MIC [4]: 250 µg/mL (≈ 430 µM); MIC [5]: 250 µg/mL (≈ 430 µM); MIC [6]: 250 µg/mL (≈ 430 µM); MIC [7]: 250 µg/mL (≈ 430 µM); MIC [8]: 250 µg/mL (≈ 430 µM); MIC [9]: 250 µg/mL (≈ 430 µM); MIC [10]: 500 µg/mL (≈ 860 µM); MIC [11]: 1.9 µg/mL (≈ 3.27 µM); MIC [12]: 125 µg/mL (≈ 215 µM); MIC [13]: 125 µg/mL (≈ 215 µM); MIC [14]: 62.5 µg/mL (≈ 107 µM); MIC [15]: 125 µg/mL (≈ 215 µM); MIC [16]: 250 µg/mL (≈ 430 µM); MIC [17]: 125 µg/mL (≈ 215 µM); MIC [18]: 250 µg/mL (≈ 430 µM); MIC [19]: 31.2 µg/mL (≈ 53.6 µM); MIC [20]: 250 µg/mL (≈ 430 µM); MIC [21]: 125 µg/mL (≈ 215 µM); MIC [22]: 125 µg/mL (≈ 215 µM); MIC [23]: 250 µg/mL (≈ 430 µM); MIC [24]: 250 µg/mL (≈ 430 µM); MIC [25]: 62.5 µg/mL (≈ 107 µM); MIC [26]: 125 µg/mL (≈ 215 µM); MIC [27]: 125 µg/mL (≈ 215 µM); MIC [28]: 250 µg/mL (≈ 430 µM); MIC [29]: 250 µg/mL (≈ 430 µM); MIC [30]: 250 µg/mL (≈ 430 µM); MIC [31]: 250 µg/mL (≈ 430 µM); MIC [32]: 62.5 µg/mL (≈ 107 µM); MIC [33]: 250 µg/mL (≈ 430 µM); MIC [34]: 250 µg/mL (≈ 430 µM); MIC [35]: 15.6 µg/mL (≈ 26.8 µM); MIC [36]: 125 µg/mL (≈ 215 µM); MIC [37]: 500 µg/mL (≈ 860 µM); MIC [38]: 250 µg/mL (≈ 430 µM); MIC [39]: 250 µg/mL (≈ 430 µM); MIC [40]: 125 µg/mL (≈ 215 µM); MIC [41]: 250 µg/mL (≈ 430 µM); MIC [42]: 62.5 µg/mL (≈ 107 µM); MIC [43]: 500 µg/mL (≈ 860 µM); MIC [44]: 125 µg/mL (≈ 215 µM); MIC [45]: 250 µg/mL (≈ 430 µM); MIC [46]: 500 µg/mL (≈ 860 µM); MIC [47]: 250 µg/mL (≈ 430 µM)
